Test results taken from ChEMBL document CHEMBL1130202, “Biologically active heteroarotinoids exhibiting anticancer activity and decreased toxicity” (J Med Chem, 1997).
The source made the active and inactive calls. The calls are words filed in the database; no cut-off is given here.

Columns and labels:
Mus musculus [1] = organism: Mus musculus; experiment: Calculated 30-day maximally tolerated dose based on 10% weight loss in mice at high dose; assay type: functional
Mus musculus [2] = organism: Mus musculus; experiment: Average number of fractures per mouse at mid dose 1
Mus musculus [3] = organism: Mus musculus; experiment: Approximate day to 10% weight loss in mice at high dose; assay type: functional
In short: (§1)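 Male B6D2F1 mice dosed daily by gavage in corn oil; body weights followed to termination (day 65, or day 25 for TTNPB 0.01/0.05 mg/kg/day groups) and compared with the matching vehicle group. Value is approximate day of onset of 10% body weight reduction versus vehicle.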

Mus musculus [4] = organism: Mus musculus; experiment: Effect of compound on serum triglycerides levels in mice at high dose on day 29; assay type: functional
In short: (§2)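 Male B6D2F1 mice dosed daily by oral gavage in corn oil at low, mid 1, mid 2 or high dose. Blood sampled on set days (8, 29, 36, 65) for clinical chemistry, serum alkaline phosphatase and triglycerides. Group mean ± SD reported as % relative to vehicle 1; significance p < 0.05 versus corn oil vehicle.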

Mus musculus [5] = organism: Mus musculus; experiment: Effect of compound on adrenal to body weight ratios in mice at mid dose 2 on day 65; assay type: functional
In short: (§3)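 Male B6D2F1 mice dosed daily by gavage with compound in corn oil; vehicle 1 (corn oil) controls run to termination on day 65. Low, mid 1, mid 2 and high dose groups, with dosage increases partway through the study. Organ-to-body weight ratios (×1000) taken at necropsy on day 65, reported as mean ± SD for 4 to 8 animals and as % difference from vehicle.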

Mus musculus [6] = organism: Mus musculus; experiment: Effect of compound on right testicle to body weight ratios in mice at mid dose 1 on day 65; assay type: functional; in short: as §3
Mus musculus [7] = organism: Mus musculus; experiment: Calculated 30-day maximally tolerated dose based on 10% weight loss in mice at low dose; assay type: functional
Mus musculus [8] = organism: Mus musculus; experiment: Effect of compound on adrenal to body weight ratios in mice at low dose on day 65; assay type: functional; in short: as §3
Mus musculus [9] = organism: Mus musculus; experiment: Effect of compound on right testicle to body weight ratios in mice at mid dose 2 on day 65; assay type: functional; in short: as §3
Mus musculus [10] = organism: Mus musculus; experiment: Effect of compound on serum triglycerides levels in mice at mid dose 1 on day 29; assay type: functional
In short: (§4)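 Male B6D2F1 mice were gavaged daily with compound in corn oil at low, mid 1, mid 2 or high dose. Serum triglycerides and circulating white blood cells were measured on the stated day (8, 29, 36, 65). Values are group mean ± SD expressed as % relative to corn-oil vehicle, with significance at p ≤ 0.05.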

Mus musculus [11] = organism: Mus musculus; experiment: Calculated 30-day maximally tolerated dose based on 10% weight loss in mice at mid dose 2; assay type: functional
Mus musculus [12] = organism: Mus musculus; experiment: Effect of compound on Spleen to body weight ratios in mice at mid dose 2 on day 65; assay type: functional; in short: as §3
Mus musculus [13] = organism: Mus musculus; experiment: Average number of fractures per mouse at low dose
Mus musculus [14] = organism: Mus musculus; experiment: Effect of compound on serum Alkaline phosphatase levels in mice at high dose on day 29; assay type: functional; in short: as §2
Mus musculus [15] = organism: Mus musculus; experiment: Effect of compound on thymus to body weight ratios in mice at mid dose 2 on day 65; assay type: functional
In short: (§5)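 Male B6D2F1 mice were dosed daily by gavage in corn oil, with TTNPB given at 0.1–0.8 or 0.01/0.05 mg/kg/day. Thymus-to-body weight ratio (×1000) was taken at necropsy on day 65 against vehicle 1, or on day 25 for the 0.01/0.05 groups against vehicle 2. Mean ± SD of 4–8 animals, reported as % difference from vehicle.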

Mus musculus [16] = organism: Mus musculus; experiment: Effect of compound on Spleen to body weight ratios in mice at mid dose 1 on day 65; assay type: functional; in short: as §3
Mus musculus [17] = organism: Mus musculus; experiment: Total dose of 10% weight loss in mice at mid dose 1; assay type: functional
Mus musculus [18] = organism: Mus musculus; experiment: Effect of compound on right testicle to body weight ratios in mice at low dose on day 65; assay type: functional; in short: as §3
Mus musculus [19] = organism: Mus musculus; experiment: Total dose of 10% weight loss in mice at mid dose 2; assay type: functional
Mus musculus [20] = organism: Mus musculus; experiment: Effect of compound on serum Alkaline phosphatase levels in mice at low dose on day 65; assay type: functional; in short: as §2
CC-B = experiment: Relative transcriptional activation activity relative to t-RA; assay type: functional, Homo sapiens
In short: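 CC-B reporter cells (CC-1 cervical line carrying a CAT gene under a RARE with a tk promoter) were seeded at 4×10^5 cells/well in MEM with nonessential amino acids, pyruvate and 10% FBS, the serum lots having negligible t-RA by HPLC. Triplicate cultures were screened at 10^-6 M with 0.1% DMSO final. After 48 h, CAT activity ([3H]acetyl-CoA) per mg protein was taken as treated/control and expressed relative to t-RA. Average of three experiments.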

Mus musculus [21] = organism: Mus musculus; experiment: Effect of compound on adrenal to body weight ratios in mice at mid dose 1 on day 65; assay type: functional; in short: as §3
Mus musculus [22] = organism: Mus musculus; experiment: Effect of compound on serum Alkaline phosphatase levels in mice at mid dose 2 on day 65; assay type: functional; in short: as §2
Mus musculus [23] = organism: Mus musculus; experiment: Average number of fractures per mouse at high dose
Mus musculus [24] = organism: Mus musculus; experiment: Average number of fractures per mouse at mid dose 2
Mus musculus [25] = organism: Mus musculus; experiment: Effect of compound on thymus to body weight ratios in mice at low dose on day 65; assay type: functional; in short: as §5
Mus musculus [26] = organism: Mus musculus; experiment: Effect of compound on thymus to body weight ratios in mice at mid dose 1 on day 65; assay type: functional; in short: as §5
[27] = Mortality rate in mice in low dose; assay type: ADME; settings: mouse, in vivo
In short: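 Male B6D2F1 mice given compound daily by gavage in corn oil at the stated dose levels, with corn oil vehicle controls. Deaths counted as animals found dead or sacrificed moribund, with day(s) of death recorded. Heteroarotinoid groups ran to day 65 and low-dose reference groups to day 25.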

Mus musculus [28] = organism: Mus musculus; experiment: Approximate day to 10% weight loss in mice at mid dose 1; assay type: functional; in short: as §1
Mus musculus [29] = organism: Mus musculus; experiment: Total dose of 10% weight loss in mice at high dose; assay type: functional
Mus musculus [30] = organism: Mus musculus; experiment: Effect of compound on serum Alkaline phosphatase levels in mice at high dose on day 36; assay type: functional; in short: as §2
Mus musculus [31] = organism: Mus musculus; experiment: Approximate day to 10% weight loss in mice at mid dose 2; assay type: functional; in short: as §1
Mus musculus [32] = organism: Mus musculus; experiment: Total dose of 10% weight loss in mice at low dose; assay type: functional
Mus musculus [33] = organism: Mus musculus; experiment: Calculated 30-day maximally tolerated dose based on 10% weight loss in mice at mid dose 1; assay type: functional
Mus musculus [34] = organism: Mus musculus; experiment: Approximate day to 10% weight loss in mice at low dose; assay type: functional; in short: as §1
Mus musculus [35] = organism: Mus musculus; experiment: Compound total dose to termination (day 25/65) in mid dose 1; assay type: functional
In short: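 Male B6D2F1 mice given daily oral gavage in corn oil; dosages increased during the study (day 30 or day 51 depending on compound). Cumulative dose in mg/kg administered up to termination (day 65, or day 25 for TTNPB 0.01/0.05 mg/kg/day groups).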

Mus musculus [36] = organism: Mus musculus; experiment: Effect of compound on right testicle to body weight ratios in mice at high dose on day 65; assay type: functional; in short: as §3
Mus musculus [37] = organism: Mus musculus; experiment: Effect of compound on white blood cells levels in mice at high dose on day 65; assay type: functional; in short: as §4
Mus musculus [38] = organism: Mus musculus; experiment: Effect of compound on adrenal to body weight ratios in mice at high dose on day 65; assay type: functional; in short: as §3
Mus musculus [39] = organism: Mus musculus; experiment: Effect of compound on Spleen to body weight ratios in mice at high dose on day 65; assay type: functional; in short: as §3
Mus musculus [40] = organism: Mus musculus; experiment: Enlarged spleen in Gross pathological observations in mice with hypervitaminosis A at high dose with gross observations/total number of mice in group; 0/16; assay type: functional, organism-based
Mus musculus [41] = organism: Mus musculus; experiment: Fracture incidence in mouse at low dose; 0/8
Mus musculus [42] = organism: Mus musculus; experiment: Effect of compound on serum triglycerides levels in mice at low dose on day 29; assay type: functional; in short: as §2

## C/C(=C\c1ccc(C(=O)O)cc1)c1ccc2c(c1)C(C)(C)CCO2
Mus musculus [1]
  Max tolerated dose: 9.4 mg/kg
Mus musculus [2]
  Activity: 1.9
Mus musculus [3]
  Activity: 36
Mus musculus [4]
  Activity: 192
Mus musculus [5]
  Activity: 0.3
Mus musculus [6]
  Activity: 2
Mus musculus [7]
  Max tolerated dose: >4.9 mg/kg
Mus musculus [8]
  Activity: 0.3
Mus musculus [9]
  Activity: 1.9
Mus musculus [10]
  Activity: 175.9
Mus musculus [11]
  Max tolerated dose: 7.4 mg/kg
Mus musculus [12]
  Activity: 7.1
Mus musculus [13]
  Activity: 0.4
Mus musculus [14]
  Activity: 103.1
Mus musculus [15]
  Activity: 0.9
Mus musculus [16]
  Activity: 5
Mus musculus [17]
  Dose: 190.2 mg/kg
Mus musculus [18]
  Activity: 1.9
Mus musculus [19]
  Dose: 220.6 mg/kg
Mus musculus [20]
  Activity: 115
CC-B
  Relative activity: 31
Mus musculus [21]
  Activity: 0.4
Mus musculus [22]
  Activity: 134.8
Mus musculus [23]
  Activity: 1.3
Mus musculus [24]
  Activity: 3.4
Mus musculus [25]
  Activity: 1.5
Mus musculus [26]
  Activity: 1.3
[27]
  Mortality: 0 day of death
Mus musculus [28]
  Activity: 51
Mus musculus [29]
  Dose: 280.8 mg/kg
Mus musculus [30]
  Activity: 86.3
Mus musculus [31]
  Activity: 41
Mus musculus [32]
  Dose: 147.1 mg/kg
Mus musculus [33]
  Max tolerated dose: 6.3 mg/kg
Mus musculus [34]
  Activity: >65

## CC(/C=C/C=C(\C)c1ccc2c(c1)C(C)(C)CCS2)=C\C(=O)O
Mus musculus [1]
  Max tolerated dose: 33.9 mg/kg
Mus musculus [3]
  Activity: 54
Mus musculus [4]
  Activity: 164.2
Mus musculus [35]
  Total dose: 414.2 mg/kg
Mus musculus [5]
  Activity: 0.3
Mus musculus [6]
  Activity: 3.1
Mus musculus [7]
  Max tolerated dose: >6.9 mg/kg
Mus musculus [36]
  Activity: 2.7
Mus musculus [8]
  Activity: 0.3
Mus musculus [9]
  Activity: 2.8
Mus musculus [10]
  Activity: 174.1
Mus musculus [37]
  Activity: 4.18
Mus musculus [11]
  Max tolerated dose: >27.6 mg/kg
Mus musculus [12]
  Activity: 2.2
Mus musculus [13]
  Activity: 0
Mus musculus [14]
  Activity: 94.6
Mus musculus [38]
  Activity: 2.6
Mus musculus [39]
  Activity: 2.6
Mus musculus [15]
  Activity: 1.6
Mus musculus [16]
  Activity: 2
Mus musculus [17]
  Dose: >414.2 mg/kg
Mus musculus [18]
  Activity: 2.6
Mus musculus [19]
  Dose: >828.4 mg/kg
Mus musculus [20]
  Activity: 127.5
CC-B
  Relative activity: 52
Mus musculus [21]
  Activity: 0.3
Mus musculus [22]
  Activity: 137
Mus musculus [23]
  Activity: 0.3
Mus musculus [24]
  Activity: 0
Mus musculus [25]
  Activity: 1.7
Mus musculus [26]
  Activity: 1.5
[27]
  Mortality: 0 day of death
Mus musculus [28]
  Activity: >65
Mus musculus [29]
  Dose: 1016.8 mg/kg
Mus musculus [40]
  Activity: inactive
Mus musculus [30]
  Activity: 84.6
Mus musculus [31]
  Activity: >65
Mus musculus [32]
  Dose: >207.1 mg/kg
Mus musculus [33]
  Max tolerated dose: >13.8 mg/kg
Mus musculus [41]
  Activity: inactive
Mus musculus [34]
  Activity: >65
Mus musculus [42]
  Activity: 176.4
